Reference: ChEMBL document CHEMBL3600357 (J Med Chem, 2015)
The source made the active and inactive calls. The calls are words filed in the database; no cut-off is given here.

Tests used:
SJSA-1 [1] = experiment: Inhibition of cell proliferation of human SJSA1 cells
[2] = Octanol water partition coefficient, logP of the compound; type: physicochemical
[3] = Intrinsic clearance in human liver microsomes; type: ADME; settings: read-out: CLH
Rattus norvegicus [4] = experiment: Oral bioavailability in Sprague-Dawley rat at 3 mg/kg; type: ADME, organism-based; settings: in vivo
Method in brief: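 Sprague-Dawley rats. IV dose given as a solution in NMP:PEG200 (10:90); 3 mg/kg PO given as a suspension in CMC:water:Tween (0.5:99:0.5). AUC and Cmax dose-normalized to 1 mg/kg. Mean ± SD from four rats.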

[5] = Protein binding in Sprague-Dawley rat plasma by equilibrium dialysis method; type: ADME, cell-free; settings: read-out: PPB
Method in brief: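 Rat plasma protein binding by rapid equilibrium dialysis (RED) in 100% plasma.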

[6] = Inhibition of rat MDM2 by TR-FRET assay
Mus musculus = experiment: Oral bioavailability in OF1 mouse at 3 mg/kg; type: ADME, organism-based; settings: in vivo
[7] = Terminal half life in beagle dog at 0.1 mg/kg, iv; type: ADME, organism-based, Canis lupus familiaris; settings: in vivo, read-out: beta t1/2 (converted)
Canis familiaris [8] = experiment: AUC in beagle dog at 0.3 mg/kg, po; type: ADME, organism-based, Canis lupus familiaris; settings: in vivo
[9] = Cmax in beagle dog at 0.3 mg/kg, po; type: ADME, organism-based, Canis lupus familiaris; parameters: dose 0.3 mg/kg, route oral; settings: in vivo
Canis familiaris [10] = experiment: Oral bioavailability in beagle dog at 0.3 mg/kg; type: ADME, organism-based, Canis lupus familiaris; settings: in vivo
[11] = Protein binding in beagle dog plasma by equilibrium dialysis method; type: ADME, cell-free, Canis lupus familiaris; settings: read-out: PPB
[12] = Volume of distribution at steady state in cynomolgus monkey at 0.1 mg/kg, iv; type: ADME, organism-based, Macaca fascicularis; settings: in vivo, read-out: Vdss
Cynomolgus monkey = experiment: Oral bioavailability in cynomolgus monkey at 0.3 mg/kg; type: ADME, organism-based, Macaca fascicularis; settings: in vivo
[13] = Protein binding in cynomolgus monkey plasma by equilibrium dialysis method; type: ADME, cell-free, Macaca fascicularis; settings: read-out: PPB
[14] = Inhibition of Ras (unknown origin) assessed as inhibition of Ras-Raf interaction by TR-FRET assay; parameters: species or system Homo sapiens
[15] = target: Induced myeloid leukemia cell differentiation protein Mcl-1 (Homo sapiens, UniProt Q07820); experiment: Inhibition of Mcl1 (unknown origin) assessed as inhibition of Mcl1-Noxa interaction by TR-FRET assay
[16] = target: E3 ubiquitin-protein ligase XIAP (Homo sapiens, UniProt P98170); experiment: Inhibition of XIAP (unknown origin) assessed as inhibition of XIAP-BIR3 interaction by TR-FRET assay
[17] = target: Baculoviral IAP repeat-containing protein 2 (Homo sapiens, UniProt Q13490); experiment: Inhibition of cIAP (unknown origin) assessed as inhibition of cIAP-BIR3 interaction by TR-FRET assay
HCT-116 [18] = experiment: Inhibition of cell proliferation of human HCT116 cells expressing p53
HCT-116 [19] = experiment: Inhibition of cell proliferation of human HCT116 cells deficient with p53 gene
Rattus norvegicus [20] = experiment: In-vivo inhibition of MDM2/p53 interaction in human SJSA1 cells xenografted rat assessed as increase in p21 mRNA level at 30 mg/kg, po measured within 72 hrs post dose by qRT-PCR method; type: functional, organism-based; settings: SJSA-1
Method in brief: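 SJSA-1 (MDM2-amplified) tumour-bearing rats were dosed at 30 mg/kg. Tumour samples were collected over time, and p21, MDM2 and PUMA mRNA were measured as p53 pharmacodynamic markers, alongside compound levels.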

SJSA-1 [21] = experiment: Antitumor activity against human SJSA1 cells xenografted in rat assessed as reduction tumor growth dosed orally on daily basis under q24h regime; type: functional, organism-based
Method in brief: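 SJSA-1 tumour-bearing rats were treated either daily or 3qw (Monday, Wednesday and Friday) across a range of doses, and tumour growth was followed over the treatment course. Plasma AUC0-24 was also determined, along with AUC0-48 for the 3qw schedule.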

Rattus norvegicus [22] = experiment: Toxicity in human SJSA1 cells xenografted dosed rat assessed as induction of histopathological changes dosed orally on daily basis under q24h regime; type: organism-based, SJSA-1; settings: in vivo, po
Method in brief: (§1)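 Rats bearing MDM2-amplified SJSA-1 human tumours, treated daily. Tolerability was monitored during treatment. Histopathology for compound-related findings was performed at the 30 mg/kg daily dose.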

Rattus norvegicus [23] = experiment: Toxicity in human SJSA1 cells xenografted dosed rat assessed as drug toleration dosed orally on daily basis under q24h regime; type: organism-based, SJSA-1; settings: in vivo, po; method in brief: as §1
Rattus norvegicus [24] = species on record: Rattus norvegicus; experiment: Toxicity in rat assessed as changes in heart parameters; type: organism-based; settings: in vivo
Rattus norvegicus [25] = species on record: Rattus norvegicus; experiment: Toxicity in female rat assessed as changes in adrenal gland parameters; type: organism-based; settings: in vivo
Rattus norvegicus [26] = species on record: Rattus norvegicus; experiment: Toxicity in rat assessed as induction of structural changes in testes tubular epithelium; type: organism-based, Testis; settings: in vivo
Rattus norvegicus [27] = experiment: Toxicity in human SJSA1 cells xenografted rat assessed as change in body weight at 20 mg/kg, po qd (reference value: 1.9 to 6.8%); type: organism-based, SJSA-1; settings: in vivo
Rattus norvegicus [28] = experiment: Toxicity in human SJSA1 cells xenografted rat assessed as mouse survival at 5 mg/kg, po qd; type: organism-based, SJSA-1; settings: in vivo
Method in brief: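 Tolerability was monitored in SJSA-1 tumour-bearing rats during the daily and 3qw (Monday, Wednesday, Friday) treatment schedules. Histopathology was done on all 3qw doses and on the 30 mg/kg daily group.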

[29] = AUC (0 to 24 hrs) in human SJSA1 cells xenografted rat assessed as mouse survival at 10 mg/kg, po qd; type: ADME, organism-based, SJSA-1; parameters: time < 24 hr, dose 10 mg/kg, route oral; settings: in vivo
Method in brief: (§2)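 Rats bearing MDM2-amplified human SJSA-1 tumors, dosed orally either daily or 3qw (Monday, Wednesday, Friday). Plasma exposure reported as AUC0-24, plus AUC0-48 for the 3qw schedule.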

[30] = AUC (0 to 24 hrs) in human SJSA1 cells xenografted rat assessed as mouse survival at 30 mg/kg, po dosed 3 times per week; type: ADME, organism-based, SJSA-1; parameters: dose 30 mg/kg, time < 24 hr, route oral; settings: in vivo; method in brief: as §2

Sequence of Baculoviral IAP repeat-containing protein 2 (Q13490 whole entry): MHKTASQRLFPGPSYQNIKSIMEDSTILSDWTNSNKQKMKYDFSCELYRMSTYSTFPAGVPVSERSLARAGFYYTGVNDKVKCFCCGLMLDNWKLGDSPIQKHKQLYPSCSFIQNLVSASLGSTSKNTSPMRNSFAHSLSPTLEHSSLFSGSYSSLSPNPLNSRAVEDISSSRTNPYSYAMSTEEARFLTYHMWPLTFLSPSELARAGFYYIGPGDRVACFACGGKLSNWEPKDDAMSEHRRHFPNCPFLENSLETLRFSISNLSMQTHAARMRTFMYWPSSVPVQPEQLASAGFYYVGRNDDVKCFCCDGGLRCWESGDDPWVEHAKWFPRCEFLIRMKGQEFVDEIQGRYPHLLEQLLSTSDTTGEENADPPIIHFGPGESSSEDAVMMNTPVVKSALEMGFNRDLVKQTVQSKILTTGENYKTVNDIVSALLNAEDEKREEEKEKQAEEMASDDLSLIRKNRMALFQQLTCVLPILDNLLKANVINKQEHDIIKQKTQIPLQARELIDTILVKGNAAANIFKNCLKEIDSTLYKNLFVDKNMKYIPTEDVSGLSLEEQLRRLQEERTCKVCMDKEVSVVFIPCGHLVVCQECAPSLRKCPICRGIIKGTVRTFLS
Sequence of Induced myeloid leukemia cell differentiation protein Mcl-1 (Q07820 whole entry): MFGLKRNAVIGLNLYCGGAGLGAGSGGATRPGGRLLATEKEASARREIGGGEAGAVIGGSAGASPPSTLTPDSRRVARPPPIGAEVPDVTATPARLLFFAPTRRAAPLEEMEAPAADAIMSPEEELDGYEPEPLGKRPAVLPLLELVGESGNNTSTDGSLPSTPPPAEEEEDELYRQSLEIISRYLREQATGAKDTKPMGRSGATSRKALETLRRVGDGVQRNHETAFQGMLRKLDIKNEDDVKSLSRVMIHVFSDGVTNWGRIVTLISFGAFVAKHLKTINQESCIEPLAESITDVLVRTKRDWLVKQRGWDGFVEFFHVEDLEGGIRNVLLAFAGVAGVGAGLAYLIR
Sequence of E3 ubiquitin-protein ligase XIAP (P98170 whole entry): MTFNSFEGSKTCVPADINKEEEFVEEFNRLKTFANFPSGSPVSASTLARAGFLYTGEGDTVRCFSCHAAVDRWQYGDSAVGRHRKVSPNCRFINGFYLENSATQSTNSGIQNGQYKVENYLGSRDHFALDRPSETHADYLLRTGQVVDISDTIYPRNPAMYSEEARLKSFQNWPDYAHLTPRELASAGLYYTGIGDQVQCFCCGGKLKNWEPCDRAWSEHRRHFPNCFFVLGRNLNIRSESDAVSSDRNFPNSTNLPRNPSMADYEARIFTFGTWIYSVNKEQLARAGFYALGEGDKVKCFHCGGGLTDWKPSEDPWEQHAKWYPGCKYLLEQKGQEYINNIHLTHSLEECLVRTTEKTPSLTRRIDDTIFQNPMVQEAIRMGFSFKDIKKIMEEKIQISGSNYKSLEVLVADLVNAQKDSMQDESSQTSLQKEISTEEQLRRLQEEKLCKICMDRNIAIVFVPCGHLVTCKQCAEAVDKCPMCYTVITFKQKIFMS

COc1cc2c(cc1OC(C)C)[C@H](c1ccc(Cl)cc1)N(c1ccc(N(C)C[C@H]3CC[C@H](N4CCN(C)C(=O)C4)CC3)cc1)C(=O)C2 [CGM-097]
GI50 (SJSA-1 [1]): 0.35 µM
logP [2]: 5.8
microsomal CLint [3]: 52.3 µL/min/mg
F (Rattus norvegicus [4]): 81%
fraction unbound [5]: < 0.01
Ki [6]: 0.0474 µM
F (Mus musculus): 71%
half-life [7]: 19.8 h
AUC (Canis familiaris [8]): 5.993 µM·h
Cmax [9]: 251 nM
F (Canis familiaris [10]): 74%
fraction unbound [11]: < 0.01
Vd [12]: 2 L/kg
F (Cynomolgus monkey): 57%
fraction unbound [13]: < 0.01
IC50 [14]: 4.5 µM
IC50 [15]: > 50 µM
IC50 [16]: > 50 µM
IC50 [17]: > 50 µM
IC50 (HCT-116 [18]): 0.454 µM
IC50 (HCT-116 [19]): 16 µM
inhibition (Rattus norvegicus [20]): Active
growth inhibition (GI) (SJSA-1 [21]): Dose-dependent effect
Activity (Rattus norvegicus [22]): Non-toxic
Activity (Rattus norvegicus [23]): Non-toxic
Activity (Rattus norvegicus [24]): Toxic
Activity (Rattus norvegicus [25]): Toxic
Activity (Rattus norvegicus [26]): Toxic
Activity (Rattus norvegicus [27]): 3.4%
Activity (Rattus norvegicus [28]): Non-toxic
AUC at 24 h [29]: 61 µM·h
AUC at 24 h [30]: 230 µM·h
